Data set [1] has as its system Bel-7402. Kind of data set: Antiproliferative activity against human Bel-7402 cells assessed as reduction in cell viability at 1 uM incubated for 72 hrs by MTT assay relative to control. The class given is functional.
Data set [2] concerns Bel-7402. Kind of data set: Antiproliferative activity against human Bel-7402 cells assessed as reduction in cell viability at 10 uM incubated for 72 hrs by MTT assay relative to control. The class given is functional. (Tetrazolium dyes change colour on reduction, which living cells bring about.)
The subject of data set [3] is Bel-7402. Nature of the data set: Antiproliferative activity against human Bel-7402 cells assessed as reduction in cell viability incubated for 72 hrs by MTT assay. The class given is functional, cell-based. To be noted: Bel-7402, 72 h. The method, boiled down:
(§1)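 Cells were exposed to a range of test concentrations for 72 h and viability was read by MTT. IC50 values were taken from the concentration-response data, and means ± SD are from n = 3.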

The nature of data set [4]: Prodrug release in human Bel-7402 cells assessed as NO release by measuring increase in nitrite/nitrate production at 50 uM measured upto 24 hrs by Griess reagent based assay. The class given is ADME, cell-based. To be noted: bel-7402, 24 h. The method, boiled down:
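Bel-7402 cells were seeded at 15,000/mL and treated in triplicate with each compound at 50 µM for varying times. Nitrate/nitrite in the cell lysates was determined by the Griess assay. Values are the mean of three independent experiments.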
(In general: Nitrite, measured by Griess reagent, commonly stands in for NO production.)

For data set [5], the system named is HeLa. Kind of data set: Antiproliferative activity against human HeLa cells assessed as reduction in cell viability incubated for 72 hrs by MTT assay. The class given is functional, cell-based. The method, boiled down: as §1
In data set [6] the test system is Bel-7402. Kind of data set: Induction of apoptosis in human Bel-7402 cells assessed as apoptotic cells at 2.5 uM incubated for 36 hrs by Annexin V-FITC and PI staining based flow cytometry analysis (reference value: 6.20%). The class given is functional. (In general: Flow cytometry measures light scatter and fluorescence of single cells or particles in a stream.)

For data set [7], the system named is Bel-7402. Kind of data set: Induction of cell cycle arrest in human Bel-7402 cells assessed as accumulation in G2 phase at 0.625 uM incubated for 36 hrs by PI staining based flow cytometry analysis (reference value: 6.31 %). The class given is functional.
The test system of data set [8] is HepG2. Nature of the data set: Antiproliferative activity against human HepG2 cells assessed as reduction in cell viability incubated for 72 hrs by MTT assay. The class given is functional, cell-based. To be noted: HepG2, 72 h. The method, boiled down:
as §1

Data set [9] deals with Bel-7402. Kind of data set: Induction of cell cycle arrest in human Bel-7402 cells assessed as accumulation in S phase at 2.5 uM incubated for 36 hrs by PI staining based flow cytometry analysis (reference value: 19.68 %). The class given is functional.
Data set [10] relates to Bel-7402. Nature of the data set: Induction of cell cycle arrest in human Bel-7402 cells assessed as accumulation in G2 phase at 2.5 uM incubated for 36 hrs by PI staining based flow cytometry analysis (reference value: 6.31 %). The class given is functional.
Data set [11] deals with Bel-7402. Nature of the data set: Induction of cell cycle arrest in human Bel-7402 cells assessed as accumulation in G1 phase at 1.25 uM incubated for 36 hrs by PI staining based flow cytometry analysis (reference value: 74.01 %). The class given is functional.
Data set [12] deals with Bel-7402. Kind of data set: Induction of cell cycle arrest in human Bel-7402 cells assessed as accumulation in G1 phase at 0.625 uM incubated for 36 hrs by PI staining based flow cytometry analysis (reference value: 74.01 %). The class given is functional.
Data set [13] relates to K562. Nature of the data set: Antiproliferative activity against human K562 cells assessed as reduction in cell viability incubated for 72 hrs by MTT assay. The class given is functional, cell-based. To be noted: K562, 72 h. The method, boiled down:
as §1

In data set [14] the test system is Bel-7402. Nature of the data set: Induction of cell cycle arrest in human Bel-7402 cells assessed as accumulation in S phase at 0.625 uM incubated for 36 hrs by PI staining based flow cytometry analysis (reference value: 19.68 %). The class given is functional.
Data set [15] relates to Bel-7402. Nature of the data set: Induction of cell cycle arrest in human Bel-7402 cells assessed as increase in accumulation in S phase incubated for 36 hrs by PI staining based flow cytometry analysis. The class given is functional. To be noted: dose 0.625-2.5 µM.
Data set [16] relates to Bel-7402. Kind of data set: Induction of cell cycle arrest in human Bel-7402 cells assessed as accumulation in G1 phase at 2.5 uM incubated for 36 hrs by PI staining based flow cytometry analysis (reference value: 74.01 %). The class given is functional.
Data set [17] deals with A549. Nature of the data set: Antiproliferative activity against human A549 cells assessed as reduction in cell viability incubated for 72 hrs by MTT assay. The class given is functional, cell-based. To be noted: A549, 72 h. The method, boiled down:
as §1

Data set [18] deals with Bel-7402. Kind of data set: Induction of cell cycle arrest in human Bel-7402 cells assessed as accumulation in G2 phase at 1.25 uM incubated for 36 hrs by PI staining based flow cytometry analysis (reference value: 6.31 %). The class given is functional.
Data set [19] deals with Bel-7402. Nature of the data set: Induction of cell cycle arrest in human Bel-7402 cells assessed as accumulation in S phase at 1.25 uM incubated for 36 hrs by PI staining based flow cytometry analysis (reference value: 19.68 %). The class given is functional.
Data set [20] has as its system Bel-7402. Kind of data set: Antiproliferative activity against human Bel-7402 cells assessed as reduction in cell viability incubated for 72 hrs in presence of O2-Chloromethyl-1-( morpholin -1-yl)diazen-1-ium-1,2-diolate by MTT assay. To be noted: Bel-7402, 72 h. The class given is functional, cell-based.

Structures are written as SMILES. Where a name gives a salt, the structure may show the parent alone.

In the case of `C=C1C(=O)[C@]23[C@H](OC(=O)CCCC(=O)OCO/N=[N+](\[O-])N4CCOCC4)[C@H]1CC[C@H]2[C@@]12CO[C@@]3(O)[C@@H](O)[C@@H]1C(C)(C)CC[C@@H]2O`, in data set [1], the inhibition at 1 µM is 83.8%. Further, in data set [2], the inhibition at 10 µM came out at 92.7%. For the same molecule, the IC50 in data set [3] stood at 2.53 µM.

Consider `[O-]/[N+](=N\OCCl)N1CCOCC1`, for which the IC50 in data set [3] came out at 24.6 µM.

On to `C=C1C(=O)[C@]23[C@H](OC(=O)CCCC(=O)OCO/N=[N+](\[O-])N4CCCC4)[C@H]1CC[C@H]2[C@@]12CO[C@@]3(O)[C@@H](O)[C@@H]1C(C)(C)CC[C@@H]2O`, for which the inhibition at 1 µM in data set [1] was determined as 26.1%. Further, the inhibition at 10 µM in data set [2] was 93.4%. The IC50 in [3] was found to be 10.9 µM.

`C=C1C(=O)[C@]23[C@H](OC(=O)CCC(=O)OCO/N=[N+](\[O-])N4CCOCC4)[C@H]1CC[C@H]2[C@@]12CO[C@@]3(O)[C@@H](O)[C@@H]1C(C)(C)CC[C@@H]2O`: in data set [1], the inhibition at 1 µM turned out to be 88.5%. The inhibition at 10 µM in data set [2] was 93.3%. In addition, the half-maximal inhibitory concentration (IC50) in [3] was 2.75 µM. In addition, in [4], the Drug metabolism entry was “Metabolite_Detected”.

Regarding `C=C1C(=O)[C@]23[C@H](OC(=O)CCC(=O)OCO/N=[N+](\[O-])N4CCCC4)[C@H]1CC[C@H]2[C@@]12CO[C@@]3(O)[C@@H](O)[C@@H]1C(C)(C)CC[C@@H]2O`, in data set [1], the inhibition at 1 µM came to 15.9%. In data set [2], the inhibition at 10 µM amounted to 93.2%. For the same molecule, the half-inhibitory concentration (IC50) in data set [3] came out at 13.3 µM. Also, the Drug metabolism result in data set [4] is recorded as “Metabolite_Detected”.

Take `C=C1C(=O)[C@]23[C@H](OC(=O)CCC(=O)OCO/N=[N+](\[O-])N4CCOCC4)[C@H]1CC[C@H]2[C@@]12CO[C@@]3(O)[C@@H](O)[C@@H]1C(C)(C)CC[C@@H]2OC(C)=O`: the inhibition at 1 µM in data set [1] worked out at 85.8%. For the same molecule, the inhibition at 10 µM in data set [2] amounted to 94.5%. Moreover, the half-inhibitory concentration (IC50) in data set [3] amounted to 3.03 µM.

For the molecule `C=C1C(=O)[C@]23[C@H](OC(=O)CCC(=O)OCO/N=[N+](\[O-])N4CCOCC4)[C@H]1CC[C@H]2[C@@]12CO[C@@]3(O)[C@@H](O)[C@@H]1C(C)(C)CCC2=O`, the inhibition at 1 µM in data set [1] worked out at 71.3%. In data set [2], the inhibition at 10 µM stood at 93.1%. The IC50 in [3] is 3.26 µM.

On to `C=C1C(=O)[C@]23[C@H](OC(=O)CCCC(=O)OCO/N=[N+](\[O-])N4CCOCC4)[C@H]1CC[C@H]2[C@@]12CO[C@@]3(O)[C@@H](O)[C@@H]1C(C)(C)CCC2=O`, for which the inhibition at 1 µM in data set [1] amounted to 87.8%. The IC50 in [5] was found to be 2.46 µM; in data set [8] it was 2.57 µM; in data set [13] it was 8.48 µM; in data set [3], 1.84 µM; in [17], 1.13 µM. The Activity is listed as 51.91% in data set [6]; 5.1% in [7]; 36.22% in [9]; 4.8% in data set [10]; 66.35% in [11]; 68.47% in data set [12]. Also, the Activity is 26.42% in data set [14]; “Dose-dependent effect” in data set [15]; 58.98% in data set [16]; 3.66% in [18]; 29.99% in [19]. Further, the inhibition at 10 µM in data set [2] came out at 93.9%. Also, the Drug metabolism entry in [4] is listed as “Metabolite_Detected”.

For `COc1cccc2c1C(=O)c1c(O)c3c(c(O)c1C2=O)C[C@@](O)(C(=O)CO)C[C@@H]3O[C@H]1C[C@H](N)[C@H](O)[C@H](C)O1` [DOXORUBICIN HYDROCHLORIDE], the IC50 in [3] was determined as 0.83 µM.

Turning to `C=C1C(=O)[C@]23[C@H](O)[C@H]1CC[C@H]2[C@@]12CO[C@]3(O)[C@@H](O)[C@@H]1C(C)(C)CC[C@@H]2O` [ORIDONIN], the inhibition at 1 µM in data set [1] amounted to 29.9%. The inhibition at 10 µM in data set [2] was 93.6%. Also, the 50% inhibitory concentration (IC50) in data set [3] is 7.12 µM.

Consider `C=C1C(=O)[C@]23[C@H](OC(=O)CCC(=O)OCO/N=[N+](\[O-])N4CCCC4)[C@H]1CC[C@H]2[C@@]12CO[C@@]3(O)[C@@H](O)[C@@H]1C(C)(C)CCC2=O`, for which, in [1], the inhibition at 1 µM is 24.2%. The inhibition at 10 µM in data set [2] is 93.6%. The 50% inhibitory concentration (IC50) in data set [3] came out at 14.6 µM.

For the molecule `C=C1C(=O)[C@]23[C@H](OC(=O)CCCC(=O)OCO/N=[N+](\[O-])N4CCCC4)[C@H]1CC[C@H]2[C@@]12CO[C@@]3(O)[C@@H](O)[C@@H]1C(C)(C)CCC2=O`, the inhibition at 1 µM in data set [1] came to 13.5%. Moreover, in data set [2], the inhibition at 10 µM turned out to be 93.9%. For the same molecule, the IC50 in [3] stood at 17 µM. Moreover, the Drug metabolism entry in data set [4] was “Metabolite_Detected”.

Consider `C=C1C(=O)[C@]23[C@H](OC(=O)CCC(=O)O)[C@H]1CC[C@H]2[C@@]12CO[C@@]3(O)[C@@H](O)[C@@H]1C(C)(C)CCC2=O`, for which the 50% inhibitory concentration (IC50) in data set [20] was 5.28 µM; in [3], 9.07 µM.

In general, inhibition refers to the change of the read-out against control, counted positive when it falls. A word on the IC50: it is the concentration that gives 50% inhibition.

The values above are taken from ChEMBL document CHEMBL4715713, “Novel anticancer oridonin derivatives possessing a diazen-1-ium-1,2-diolate nitric oxide donor moiety: Design, synthesis, biological evaluation and nitric oxide release studies” (Bioorg Med Chem Lett, 2016).
